In ChEMBL document CHEMBL1158588, “Discovery of brain-penetrant, orally bioavailable aminothienopyridazine inhibitors of tau aggregation” (J Med Chem, 2010):
Converted amounts (≈) assume the structure as drawn. The source made the active and inactive calls. No cut-off for these calls is given here.

Assays:
Plasma [1] = assay: Drug level in plasma of B6C3F1 mouse at 5 mg/kg, ip by LC-MS/MS analysis; assay type: ADME, organism-based; set-up: dose 5 mg/kg, route intraperitoneal; settings: in vivo
Procedure, shortened: (§1)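 Three female B6C3F1 mice per compound were given 5 mg/kg i.p. Brain and plasma were sampled at a single 1 h time point. Brain was homogenized 1:2 w/v in 10 mM ammonium acetate pH 5.7, and plasma was collected in EDTA. Samples were extracted with acetonitrile and quantified by LC-MS/MS MRM against spiked calibration curves. B/P was taken as the brain/plasma ratio.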

[2] = Aqueous solubility in sodium acetate buffer at pH 7.0 by turbidimetric measurements; assay type: physicochemical
Procedure, shortened: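 Compounds were serially diluted 2.5-fold in DMSO, then diluted 100-fold into 100 mM NaOAc pH 7.0 (final 200 µM down to 0.03 µM, 1% DMSO). Plates were agitated for 2.5 h and absorbance was read at 550–700 nm with the DMSO blank subtracted. The solubility limit was taken as the concentration before the one where mean absorbance exceeded 0.03 AU.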

[3] = Inhibition of tau40 protein aggregation by orthogonal sedimentation based SDS-PAGE relative to control; set-up: concentration or dose not given beside the values; settings: concentration not given here
HEK293 = assay: Cytotoxicity against HEK293 cells up to 100 uM after 72 hrs by alamar blue assay; assay type: cell-based; settings: human, hek293, 72 h
Procedure, shortened: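 HEK-293 cells were plated at 20,000 per well in DMEM with 10% FCS. After 24 h, half-log compound dilutions starting at 200 µM were added. Cells were cultured for 72 h, and viability was read by Alamar blue fluorescence. CC50 values were fitted from the curves.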

[4] = Inhibition of K18PL tau protein aggregation by orthogonal sedimentation based SDS-PAGE relative to control; settings: concentration not given here
Brain = assay: Drug level in brain of B6C3F1 mouse at 5 mg/kg, ip by LC-MS/MS analysis; assay type: ADME, organism-based; set-up: dose 5 mg/kg, route intraperitoneal; settings: in vivo; procedure, shortened: as §1
Homo sapiens = organism: Homo sapiens; assay: Inhibition of human full length tau40 protein-mediated bovine brain tubulin assembly at 62.5 uM by MT assembly assay
Procedure, shortened: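 Wild-type full-length human tau40 (2N4R, 25 µM) was preincubated with compound at 62.5 µM in RAB pH 6.9 for 120 min at room temperature. Bovine brain tubulin and GTP were then added, giving final concentrations of 30 µM tubulin, 20 µM tau, 50 µM compound and 2 mM GTP. Absorbance at 340 nm was read every minute for 45 min at 37 °C.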

[5] = Inhibition of heparin-induced K18PL tau protein aggregation assessed as thioflavin T binding by fluorescence assay relative to control; settings: concentration not given here
[6] = Ratio of drug level from brain to plasma of B6C3F1 mouse at 5 mg/kg, ip by LC-MS/MS analysis; assay type: ADME, organism-based; set-up: dose 5 mg/kg, route intraperitoneal; procedure, shortened: as §1
[7] = Oral bioavailability in B6C3F1 mouse at 5 mg/kg; assay type: ADME, organism-based; settings: in vivo
Procedure, shortened: (§2)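 Mice were dosed by oral gavage at 5 mg/kg. […] Bioavailability was obtained by comparing plasma AUC after oral dosing with AUC after 2 mg/kg i.v.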

[8] = Ratio of drug level from brain to plasma of B6C3F1 mouse at 2 mg/kg, iv; assay type: ADME, organism-based; set-up: dose 2 mg/kg, route intravenous; settings: read-out: BPR
Procedure, shortened: (§3)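 Female B6C3F1 mice, two months old, given 2 mg/kg i.v., three mice per time point at 0.5, 1, 2, 4, 8 and 16 h. Brain hemispheres were homogenized in 10 mM ammonium acetate pH 5.7, and plasma was taken from EDTA blood. Both were extracted with acetonitrile and measured by LC-MS/MS (MRM) against spiked standard curves at 4–4000 ng/mL.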

[9] = AUC (0.5 to 16 hrs) in plasma of B6C3F1 mouse at 5 mg/kg, po; assay type: ADME, organism-based; set-up: time 0.5-16 hr, dose 5 mg/kg, route oral; procedure, shortened: as §2
[10] = AUC (0.5 to 16 hrs) in brain of B6C3F1 mouse at 2 mg/kg, iv; assay type: ADME, organism-based; set-up: time upper 16 hr, time lower 0.5 hr, dose 2 mg/kg, route intravenous; procedure, shortened: as §3
[11] = AUC (0.5 to 16 hrs) in plasma of B6C3F1 mouse at 2 mg/kg, iv; assay type: ADME, organism-based; set-up: time upper 16 hr, time lower 0.5 hr, dose 2 mg/kg, route intravenous; procedure, shortened: as §3
Plasma [12] = assay: Elimination half life in plasma of B6C3F1 mouse at 2 mg/kg, iv; assay type: ADME, organism-based; set-up: dose 2 mg/kg, route intravenous; settings: in vivo
Procedure, shortened: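 Female B6C3F1 mice received 2 mg/kg i.v., three per time point. Plasma levels were measured by LC-MS/MS with 1/x-weighted calibration, averaging triplicate injections. Half-life was derived from the elimination rate constant, taken as the slope of ln plasma concentration against time over the 4, 8 and 16 h points.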

| SMILES | Drug uptake (Plasma [1]) [ng/mL] | solubility kinetic [2] [µM] | inhibition [3] [%] | inhibition [4] [%] | Drug uptake (Brain) [ng/g] | inhibition (Homo sapiens) | inhibition [5] [%] | BPR [6] | bioavailability [7] [%] | Kp [8] | AUC(0-t) [9] [ng·h/mL] | AUC(0-t) [10] [ng·h/mL] | AUC(0-t) [11] [ng·h/mL] | beta t1/2 (Plasma [12]) | Activity (HEK293) |
| --- | --- | --- | --- | --- | --- | --- | --- | --- | --- | --- | --- | --- | --- | --- | --- |
| CCN(C)C(=O)c1nn(-c2ccc(Cl)cc2)c(=O)c2c(N)scc12 | 138 | 80 (≈ 29 µg/mL) | 58 | 62 | 122 | inactive | 75 |  |  |  |  |  |  |  | Non-toxic |
| CN(C)C(=O)c1nn(-c2ccc(Cl)cc2)c(=O)c2c(N)scc12 | 30 | 32 (≈ 11.2 µg/mL) | 69 | 69 | 14 | inactive | 75 |  |  |  |  |  |  |  | Non-toxic |
| CC(C)NC(=O)c1nn(-c2ccc(Cl)cc2)c(=O)c2c(N)scc12 | 499 | 32 (≈ 11.6 µg/mL) | 45 | 65 | 1100 | inactive | 83 |  |  |  |  |  |  |  | Non-toxic |
| CCOC(=O)c1nn(-c2ccc(Cl)cc2)c(=O)c2c(N)scc12 | 20 | 13 (≈ 4.55 µg/mL) | 48 | 70 | 67 | inactive | 71 |  |  |  |  |  |  |  | Non-toxic |
| Nc1scc2c(C(=O)O)nn(-c3ccc(Cl)cc3)c(=O)c12 | 5230 | > 200 | 62 | 79 | 121 | inactive | 84 |  |  |  |  |  |  |  | Non-toxic |

Now from value to compound, other results behind:

| Drug uptake (Plasma [1]) [ng/mL] | solubility kinetic [2] [µM] | inhibition [3] [%] | inhibition [4] [%] | Drug uptake (Brain) [ng/g] | inhibition (Homo sapiens) | inhibition [5] [%] | BPR [6] | bioavailability [7] [%] | Kp [8] | AUC(0-t) [9] [ng·h/mL] | AUC(0-t) [10] [ng·h/mL] | AUC(0-t) [11] [ng·h/mL] | beta t1/2 (Plasma [12]) | SMILES | Activity (HEK293) |
| --- | --- | --- | --- | --- | --- | --- | --- | --- | --- | --- | --- | --- | --- | --- | --- |
| 500 | 32 (≈ 11.2 µg/mL) | 87 | 94 | 886 | inactive | 84 |  |  |  |  |  |  |  | CCNC(=O)c1nn(-c2ccc(Cl)cc2)c(=O)c2c(N)scc12 | Non-toxic |
| 316 | 13 (≈ 5.29 µg/mL) | 55 | 58 | 641 | inactive | 85 |  |  |  |  |  |  |  | CC(C)NC(=O)c1nn(-c2ccc(Br)cc2)c(=O)c2c(N)scc12 | Non-toxic |
| 84 | 32 (≈ 11.6 µg/mL) | 61 | 44 | 436 | inactive | 79 | 5.2 |  |  |  |  |  |  | CC(C)OC(=O)c1nn(-c2ccc(Cl)cc2)c(=O)c2c(N)scc12 | Non-toxic |
| 70 | 13 (≈ 4.35 µg/mL) | 61 | 68 | 34 | inactive | 78 |  |  |  |  |  |  |  | CNC(=O)c1nn(-c2ccc(Cl)cc2)c(=O)c2c(N)scc12 | Non-toxic |
| 823 | 32 (≈ 11.5 µg/mL) | 58 | 69 | 1299 | inactive | 83 |  | 70 | 1.58 | 526 | 469 | 297 | >= 2.5 hr | Nc1scc2c(C(=O)NC3CC3)nn(-c3ccc(Cl)cc3)c(=O)c12 | Non-toxic |
